Jurkat tox 60K: cytotoxic compounds reducing Jurkat cell viability; 56,000 tested, 1.2% active; inhibition, % at 4 µM; Jurkat E6.1 viability, ATP luminescence, 48 h;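 active = inhibition above the mean inhibition of all tested compounds plus 3 SD, cut at about 28% in these data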
H69AR inhibit: growth inhibitors of human H69AR lung tumor cells | viability, % at 10 µM | 85,000 tested, 6% active | H69AR lung tumor viability, ATP luminescence, 72 h; hits give low values | AID 598;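 active = viability at or below 40%; inactive = viability above 40%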;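 note: multidrug resistant small cell line overexpressing MRP-1 efflux transporter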
tolC growth inh: E. coli tolC mutant growth inhibition | E. coli BW25113 tolC mutant growth, OD615 | AID 573 | growth inhibition, % at 10 µM (by protocol) | 65,000 tested, 2.2% active;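 active = growth inhibition at or above a cutoff equal to the mean over every tested compound plus 3 SD, cut at about 60% in these data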;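 note: growth measured after 20 h incubation at 37 °C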
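Test system: tolC-deleted E. coli BW25113 | Medium: LB with kanamycin 50 µg/mL | Compound dosing: Single concentration, 10 µM final per compound | Schedule: 37 °C, 20 h exposure | Measured by: OD at 615 nm | Evaluation: Percent growth inhibition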
Ecoli WT expand: E. coli BW25113 growth inhibition, expanded screen | OD600 absorbance | growth inhibition, % at 100 µM | 98,000 tested, 0.15% active;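 active = growth inhibition above about 50% at one test dose, limit read from the data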;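 note: growth measured after 20 h incubation at 37 °C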
Fibroblast inh: blocks proliferation of human lung fibroblasts | LL 47 human lung fibroblast viability, ATP luminescence; hits give low values | viability, % at 10 µM | 85,000 tested, 1.1% active;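 active = viability at or below 50% in the single dose screen; inactive = viability above 50%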;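 note: compound exposure lasted 72 h before the ATP readout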
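Test system: LL 47 human lung fibroblasts / Incubation: 72 h compound exposure at 37 °C after overnight plating / Technique: luminescent ATP detection, CellTiter-Glo / Compound dosing: 0.1% DMSO in all compound wells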
HUVEC prolif 384: blocks proliferation of human endothelial cells | HUVEC proliferation, CellTiter-Glo luminescence, 72 h; hits give low values | 86,000 tested, 1.1% active | viability, % at 10 µM (by protocol);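 active = viability at or below 30%; inactive = viability above 30%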
Each line names hits and unclear results; the compound was inactive in the other large screens. This is a sample that favours compounds with a hit; in the whole collection about 6.4% have one here.

Cc1cc(NS(=O)(=O)c2ccc(NC(=O)COc3ccccc3C(C)C)cc2)no1	tolC growth inh 62
Cc1cc(N2CCOCC2)nc(SCc2ccc(Cl)cc2Cl)n1	none (no result: Jurkat tox 60K, H69AR inhibit, tolC growth inh, Fibroblast inh, HUVEC prolif 384)
CCOC(=O)N1CCN(C(=O)COc2ccc(S(=O)(=O)Nc3ccc(OCC)cc3)cc2)CC1	tolC growth inh 67.9
CC(C)(NC(=O)N1CCOCC1)c1cccc(C(C)(C)NC(=O)N2CCOCC2)c1	none (no result: Jurkat tox 60K, tolC growth inh, Ecoli WT expand)
COc1cc(NC(=O)COc2cccc(OC)c2)cc(OC)c1	none (no result: Fibroblast inh)
O=C(CSc1ncnc2c1oc1ccccc12)NCc1ccc(F)cc1	none
C=CCNS(=O)(=O)c1nc(C)c(Cl)c(C)c1C#N	none (no result: Fibroblast inh)
CCOC(=O)Nc1oc2ccccc2c(=O)c1CN1CCOCC1	none (no result: H69AR inhibit, Fibroblast inh, HUVEC prolif 384)
COc1cc(C(=O)Nc2sc3c(c2C#N)CCN(C(C)=O)C3)cc(OC)c1OC	H69AR inhibit 23.0 (no result: Jurkat tox 60K, tolC growth inh)
Cc1nc(Cl)c(C(=O)NC(=O)Nc2cccc(C(F)(F)F)c2)c(C)c1[N+](=O)[O-]	H69AR inhibit 6.7 (no result: Jurkat tox 60K, tolC growth inh, Ecoli WT expand)
CCCCCn1c(-c2ccco2)nc2nc3ccccc3nc21	tolC growth inh 76.9
O=C1NC2CCCCC2NC1CC(=O)N1CCN(c2ccccc2)CC1 (configuration not stated)	none (no result: Ecoli WT expand)
COc1ccc2[nH]c(=O)c(CN(Cc3ccco3)Cc3nnnn3Cc3ccccc3)cc2c1	none (no result: H69AR inhibit)
c1ccc(-c2nnc3n2N=C(c2ccc4c(c2)OCO4)CS3)nc1	none (no result: Jurkat tox 60K)
C=CCOC(=O)C1=C(C)NC(SCC(=O)Nc2ccc(C)c(Cl)c2)=C(C#N)C1c1ccco1 (configuration not stated)	H69AR inhibit 7.0, Fibroblast inh 16.9 (no result: Jurkat tox 60K)
COc1ccc(C(C)=O)cc1CSCCC#N	none (no result: Jurkat tox 60K, tolC growth inh)
CC(=O)Nc1ccccc1NC(=O)CN(C)S(=O)(=O)c1ccc(C)cc1	none
Cn1c(=O)c2c(-c3ccccc3)n(C3CCCCC3)cc2n(C)c1=O	H69AR inhibit 37.3
Cc1cccc(-c2nc(CN3CCCC(C(=O)NC4CCC(C)CC4)C3)c(C)o2)c1 (configuration not stated)	HUVEC prolif 384 12
Cc1ccc(N(CC(O)CON=C2c3ccccc3-c3ccccc32)S(C)(=O)=O)cc1 (configuration not stated)	H69AR inhibit 15 (no result: Jurkat tox 60K, tolC growth inh)
CCOC(=O)CSc1ccc(-c2nc3cc(C)c(C)cc3[nH]2)cn1	none (no result: Jurkat tox 60K, tolC growth inh)
O=C1NCN(c2ccccc2)C12CCN(c1nnnn1-c1ccccc1)CC2	none (no result: Jurkat tox 60K)
Cc1ccc(Nc2nc(CSc3nnnn3C)cs2)cc1	none
CCC(=O)N=c1sc2cc(F)cc(F)c2n1C	none (no result: Ecoli WT expand)
Clc1ccc(-c2nc(NCCN3CCOCC3)c3ccccc3n2)cc1	HUVEC prolif 384 9.6
O=C(c1ccc(F)cc1)C(CN1CCOCC1)c1ccccc1 (configuration not stated)	Jurkat tox 60K 80.5, Fibroblast inh 25.3
Cc1c(C(=O)NCCC2=CCCCC2)oc2ccc(S(=O)(=O)N3CCOCC3)cc12	H69AR inhibit 10 (no result: Jurkat tox 60K)
COc1ccc2c(c1)nc1n2CN(CC2CCCO2)CN1Cc1ccccc1 (configuration not stated)	H69AR inhibit 25 (no result: Ecoli WT expand)
Nc1nc(Nc2ccc(Cl)cc2)nc2ccccc12	H69AR inhibit 21.0, Ecoli WT expand 93.0 (no result: Jurkat tox 60K, tolC growth inh)
O=C(O)c1ccc2c(c1)-c1nc3ccccc3n1C2=O	none (no result: Jurkat tox 60K, H69AR inhibit, tolC growth inh, Fibroblast inh, HUVEC prolif 384)
COC(=O)CCN(C(=O)c1cccc(OC(C)=O)c1)c1ccccn1	none (no result: Jurkat tox 60K, tolC growth inh)
COc1ccc(C2SCC(=O)N2CCCN(C)C)cc1 (configuration not stated)	none (no result: Jurkat tox 60K, tolC growth inh)
CCN1/C(=C/c2ccc3cccc(C)c3[n+]2CC)Sc2ccccc21	Ecoli WT expand 72 (no result: Jurkat tox 60K, H69AR inhibit, tolC growth inh, Fibroblast inh, HUVEC prolif 384)
C=CCn1c(O)c(N=NC(=S)Nc2ccc(OC)cc2)c2ccccc21	H69AR inhibit 35.0 (no result: Jurkat tox 60K, tolC growth inh, Ecoli WT expand)
Cc1cccc(-c2nc(CN3CCCC(C(=O)NC4CCCC4)C3)c(C)o2)c1 (configuration not stated)	none
COc1ccc(-c2cc(-c3cccs3)c(C#N)c(SCC(=O)NCc3ccccc3OC)n2)cc1	H69AR inhibit 11, Fibroblast inh 49 (no result: Jurkat tox 60K, tolC growth inh)
O=C(Cn1[nH]c(=O)c2ccccc2c1=O)N1CC=C(c2ccccc2)CC1	none (no result: Jurkat tox 60K, tolC growth inh)
c1ccc(C(CN2CCOCC2)c2ccccc2)cc1	none
S=C1NCCOCCOCCOCCOCCNC(=S)NCCOCCOCCOCCOCCN1	none (no result: Jurkat tox 60K, tolC growth inh, Ecoli WT expand)
CC(C)(C)n1nnnc1CN(Cc1ccco1)Cc1cc2cc3c(cc2[nH]c1=O)OCO3	H69AR inhibit 35
COCC(C)n1c(C)cc(C(=O)COC(=O)c2c(NC(C)=O)sc(C)c2C)c1C (configuration not stated)	H69AR inhibit 3.2 (no result: Ecoli WT expand)
CC1CCCN(C(=O)C2CCN(S(=O)(=O)c3cccc4cccnc34)CC2)C1 (configuration not stated)	none
Cc1ccc(Sc2ncccc2COC(=O)Nc2ccccc2)cc1	none (no result: Jurkat tox 60K, H69AR inhibit, tolC growth inh, Fibroblast inh, HUVEC prolif 384)
O=C1C(=O)N(Cc2ccco2)C(c2cccc(Cl)c2)/C1=C(\O)c1ccc2c(c1)OCCO2 (configuration not stated)	tolC growth inh 70 (no result: H69AR inhibit, Fibroblast inh, HUVEC prolif 384)
CCOC(=O)CNC(=O)C(=O)c1c(O)[nH]c2ccccc12	Fibroblast inh 48
CCN(CCNC(=O)C1CCN(Cc2nc(-c3cccc(Cl)c3)oc2C)CC1)c1ccccc1	H69AR inhibit 3.0, tolC growth inh 65, Fibroblast inh 43, HUVEC prolif 384 5.4
COc1ccc(OCCNC(=O)c2ccccc2OCC(=O)N2CCCCC2)cc1	H69AR inhibit 31
COc1cccc(-c2cc(C(F)(F)F)n3ncc(C(=O)NCC4CCCO4)c3n2)c1 (configuration not stated)	none
Cc1oc(-c2ccccc2F)nc1CN1CCC(C(=O)NC2CCCCCCC2)CC1	none
CCCCOc1ccc(-c2nnn(CC(=O)NCc3ccco3)n2)cc1	H69AR inhibit 29.1 (no result: tolC growth inh)
CCCOc1ccccc1C1CC(=O)NC2=C1C(=O)CCC2 (configuration not stated)	Jurkat tox 60K 95.2
COc1ccccc1CNC(=O)c1cc2c(=O)n(C)c3ccccc3c2n1C	H69AR inhibit 26 (no result: Ecoli WT expand)
CCCCNc1cc(C)nc(NCc2ccccc2)n1	Jurkat tox 60K 34.2, H69AR inhibit 9.9, tolC growth inh 76.6, Ecoli WT expand 59.0, HUVEC prolif 384 4.4
O=c1[nH]c2ccccc2n1CCCN1CCN(C(c2ccccc2)c2ccccc2)CC1	H69AR inhibit 26.6 (no result: Jurkat tox 60K, Ecoli WT expand)
Clc1ccc(OCc2nnc(-c3ccccc3Br)o2)c(Cl)c1	none
N#Cc1c(N)c(C(=O)c2ccc(Br)cc2)n2c1CCC2	none
COc1ccc(-n2nc(C(=O)NCC(=O)NCc3ccco3)c3ccccc3c2=O)cc1	none
Cc1noc(NS(=O)(=O)c2ccc(NC(=O)Nc3ccc(Cl)c(Cl)c3)cc2)c1C	tolC growth inh 100.0
CCNc1nc(NC(C)C)nc(N(C#N)C(C)C(=O)N(C)C)n1 (configuration not stated)	none (no result: Jurkat tox 60K, H69AR inhibit)
COc1ccc2[nH]c3c(=O)n(CCCCC(=O)N4CCC(C(N)=O)CC4)c(=S)[nH]c3c2c1	tolC growth inh 100.0
CCNc1nc(NC(C)C)nc(N(C#N)CCOc2ccc(Cl)cc2Cl)n1	H69AR inhibit 21.6, tolC growth inh 75.3
Clc1ccc2nc(CN3CCCc4ccccc43)cn2c1	tolC growth inh 61.2
C=CCc1c(C)nc(SCC(=C)C)[nH]c1=O	none (no result: Jurkat tox 60K)
c1ccc(CN(Cc2ccco2)C(c2ccncc2)c2nnnn2C2CCCC2)cc1 (configuration not stated)	tolC growth inh 64

Assay outcomes from PubChem.
